Measles CPE: compounds protecting cells from measles virus cytopathic effect, primary screen, measles RdRp inhibitor project, single point, MLSMR library, absorbance; protection (pct of control), % at 4 µM; AID 841, 2007; Measles virus-infected cells, CPE protection; actives 1.5% (n = 140,000); in the data active = protection mostly above about 24%, no sharp cut-off; inactive = mostly below about 26%
RAM network inh: inhibitors of the yeast RAM network, primary screen, dse1pr::URA3 reporter, 5-FOA selection | S. cerevisiae dse1pr::URA3 reporter, 5-FOA growth OD615, 2 d; analog-sensitive cbk1-as2 kinase mutant strain | inhibition, % at 50 µM | actives 1.8% (n = 190,000) | AID 868, 2007;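 active = inhibition above a set limit, 3 SD over mean compound inhibition, cut at about 8.4% in these data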;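 note: 0% = DMSO-only wells with no growth and 100% = 10 µM 1-NA-PP1 full growth; inhibition rescues growth on 5-FOA so higher OD means more RAM inhibition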
SDO1 yeast rescue: growth rescue of sdo1-depleted yeast, primary screen, S. cerevisiae, bone marrow failure model; S. cerevisiae sdo1-depleted JHY4D growth rescue, OD600 30 h; stronger effect = higher value; pdr5 snq2 efflux-pump mutant strain; AID 817, 2007; z-score at 10 µM; actives 0.21% (n = 140,000);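 active = z-score above 3 at both the 24 hr and the 30 hr optical density reads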;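 note: z-score against mean and SD of all compound wells on the same plate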
Yeast lifespan up: compounds extending yeast replicative lifespan, primary screen, S. cerevisiae, OD615; S. cerevisiae growth with nicotinamide; deaD strain in restrictive glucose medium; inhibition of the nicotinamide effect, % at 10 µM; actives 0.68% (n = 130,000);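 active = inhibition above a set limit, placed 3 SD over the median of all compounds, cut at about 26% in these data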;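 note: 0% = nicotinamide-treated wells and 100% = cells grown without nicotinamide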
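Test system – modified budding yeast, DeaD strain · Compound – single dose 10 µM compound, 0.25% DMSO · Times – culture preincubation 4 h, compound exposure 48 h, both 30 °C · Detection – optical density (absorbance) at 615 nm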
Yeast growth inh: growth inhibitors of yeast BB579 in restrictive medium, primary screen, yeast lifespan-shortening project, S. cerevisiae | OD615, 48 h | actives 0.51% (n = 140,000) | inhibition, % at 10 µM;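 active = inhibition above a set limit, 3 SD over the mean compound inhibition, cut at about 44% in these data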
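Test system: DeaD yeast strain BB579 / Buffer or medium: restrictive glucose-based CSMM-D medium / Doses: single 10 µM dose / Schedule: 4 h cell preincubation, 48 h compound exposure, 30 °C humidified / Technique: culture absorbance at 615 nm / Controls: amphotericin B positive control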
RAM efflux-def: 5-FOA growth of efflux-deficient control yeast, dose response, counter-screen for RAM network inhibitor project, S. cerevisiae, OD615 | shares compounds with RAM network inh | S. cerevisiae efflux-deficient reporter strain, 5-FOA growth OD615, 2 days | max inhibition, % | 1,200 tested, under 10 active | AID 1305, 2008; call rule not given here;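 note: plate controls were vehicle for no effect and reference inhibitor for full effect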
Starred values were filed as active, the others as inactive; nt = no result given. The list is not random: actives were taken first. Their share in the collection is about 3.8%.

SMILES | Measles CPE | RAM network inh | SDO1 yeast rescue | Yeast lifespan up | Yeast growth inh | RAM efflux-def
CC1CCCCN1S(=O)(=O)c1ccc(S(=O)(=O)N(Cc2ccccc2)Cc2ccco2)cc1 (stereo not given) | 4.0 | 13.9* | -0.33 | nt | -31.1 | 2.6
C=CCOC(=O)C1=C(C)NC(SCC)=C(C#N)C1c1ccc(Cl)cc1 (stereo not given) | 10.9 | 12.5* | -1.36 | 5.1 | -43.6 | 2.4
COc1ccc2c(Cl)c(C(=O)N/N=C3\CCCC(=O)C3)sc2c1 | nt | 2.1 | nt | nt | nt | nt
Cc1ccc(NC(=S)N(CCN2CCCCC2)Cc2ccco2)cc1 | 28.8 | 0.5 | 0.25 | 1.8 | -23.3 | nt
Cc1nc2scc(-c3ccccc3)c2c(=O)n1N=C1C=CC(=O)C=C1 | nt | 1.3 | nt | nt | nt | nt
C=CCNC(=S)N/N=C/c1ccc(N(CC)Cc2ccccc2)cc1 | 3.7 | 15.1* | -0.25 | -1.2 | -12.9 | 3.1
CC(=O)OCCCNc1cc(Sc2ccc(Cl)cc2)c2nonc2c1[N+](=O)[O-] | 0.7 | 11.6* | 0.13 | 11.9 | -31.8 | 2.1
CCSc1nc(N2CCCCC2)c2c(c1C#N)CCCC2 | 17.9 | 3.3 | -0.23 | -6.2 | -39.1 | nt
O=C(CSc1ccc(Cl)cc1)N1CCN(c2ccc(Cl)cc2[N+](=O)[O-])CC1 | 4.5 | 13.4* | -2.07 | 24.4 | -48.6 | 4.0
Cc1ccc(NC(=O)COC(=O)CCC(=O)c2ccc(C(C)(C)C)cc2)c([N+](=O)[O-])c1 | 3.4 | 13.7* | 0.21 | 8.3 | -28.2 | 3.9
Cc1cccc(C(=O)NCc2nnc3c4ccccc4c(-c4ccccc4)nn23)c1 | 5.5 | 11.6* | -0.28 | 0.8 | -27.1 | 4.0
COc1ccc(OC)c(-c2cc(C(=O)N3CCc4ccccc4C3)no2)c1 | 10.9 | 11.9* | -1.71 | 44.4* | -48.9 | 1.6
CCOC(=O)N1CCN(C(=O)c2cnn(-c3ccccc3)c2NC(=O)c2ccccc2F)CC1 | 0.5 | 0.0 | 0.1 | -10.2 | 3.2 | nt
Cc1ccc(S(=O)(=O)N2CCN(C(=O)C3COc4ccccc4O3)CC2)cc1C (stereo not given) | 6.0 | 17.1* | 0.05 | -2.3 | -49.5 | 3.4
CC1(C)CC(C(CCN(Cc2ccccc2)C(=O)c2ccco2)c2ccc(F)cc2)CCO1 (stereo not given) | 26.9 | 11.9* | -0.41 | 11.5 | -47.8 | 3.2
CCOP(=O)(OCC)c1nc(-c2cccc3ccccc23)oc1NCc1ccccc1 | 1.3 | 5.7 | -1.18 | -5.3 | -27.4 | nt
O=C(CN(Cc1ccccc1F)S(=O)(=O)c1ccc(Cl)cc1)NCCC1=CCCCC1 | 20.1 | 12.2* | -1.03 | -15.8 | -47.4 | 1.5
Nc1ncnc(Sc2ccccc2)c1[N+](=O)[O-] | 17.8 | 72.5* | 1.49 | -8.4 | -26.0 | 3.8
O=C(COC(=O)c1cc(-c2cccc(Br)c2)nc2ccccc12)NCC1CCCO1 (stereo not given) | nt | 15.3* | nt | nt | nt | 3.3
CCOC(=O)c1c(NC(=O)COC(=O)CCS(=O)(=O)c2ccc(C)cc2)sc(C)c1C | 2.3 | 14.3* | 0.33 | 4.1 | -9.3 | 2.6
COc1ccc(CCN2C(=O)C3C(C2=O)C2C=CC3C23CC3)cc1OC (stereo not given) | nt | 0.3 | nt | nt | nt | nt
Cc1nn(CC(=O)c2ccccc2)c(=O)c2nn(-c3ccccc3F)c(C)c12 | 4.5 | 0.4 | -0.79 | 8.0 | -52.2 | nt
COC(=O)c1c(NC(=O)CSc2nnc3ccccn23)sc2c1CCC2 | 8.8 | 2.0 | -0.13 | -2.0 | -26.2 | nt
CCOC(=O)C1CCN(S(=O)(=O)C(F)(F)c2nc3ccccc3s2)CC1 | 4.1 | 3.0 | -1.34 | -3.7 | -33.5 | 1.4
CCCCCCCOc1ccc(OC(=O)c2ccncc2)cc1 | 3.5 | 4.3 | 0.08 | -2.9 | -31.0 | nt
SMILES | Measles CPE | RAM network inh | SDO1 yeast rescue | Yeast lifespan up | Yeast growth inh | RAM efflux-def
O=C(CSc1nnc(-c2ccncc2)n1-c1ccccc1Cl)Nc1ccc(C(=O)O)cc1 | nt | 11.6* | nt | nt | nt | 2.7
N#Cc1c(SCc2ccccc2)nc(N2CCOCC2)c2c1CCCC2 | 22.6 | 15.0* | 0.29 | -0.8 | -16.9 | 3.6
O=C(NC(=S)NCCC1=CCCCC1)c1cccnc1 | nt | 0.0 | nt | nt | nt | nt
CCCOc1ccc(C(=O)CCN2CCN(C(=O)OCC)CC2)cc1 | nt | -0.4 | nt | nt | nt | nt
CCCCOc1ccc(Cl)cc1CSc1n[nH]c(C)n1 | 2.0 | 3.1 | -0.78 | -13.2 | 11.4 | nt
COc1ccc(/C=C(\NC(=O)c2ccccc2)C(=O)OCC2CCCN3CCCCC23)cc1OC (stereo not given) | nt | 1.2 | nt | nt | nt | nt
CCCCN(CCCC)c1nc2ccccc2nc1C(C#N)C(=O)NCCCOC (stereo not given) | 4.2 | 14.8* | -0.92 | 1.5 | -38.4 | 5.2
O=C(/C=C/c1ccc2c(c1)OCCCO2)c1ccc2ccccc2c1O | 8.2 | 12.3* | -1.24 | -0.3 | -29.9 | 6.0
CC(C)C(=O)N1CCN(c2nc(-c3ccc(Cl)cc3)cs2)CC1 | nt | -0.8 | nt | nt | nt | nt
CCCC(C)C(=O)OCC(=O)NCc1ccc(OC)c(OC)c1 (stereo not given) | nt | 0.7 | nt | nt | nt | nt
COc1ccc(-c2nnn(CC(=O)Nc3sc4c(c3C#N)CCCC4)n2)cc1 | 16.0 | 2.5 | -0.42 | -6.1 | -44.1 | nt
CCOc1nc(-c2ccccc2)ccc1-c1noc(COc2ccccc2)n1 | 11.0 | 17.2* | -0.41 | -17.0 | -34.6 | 4.7
O=C(O)CCC(=O)Nc1cccc(-c2csc(-c3ccccc3)n2)c1 | nt | 2.8 | nt | nt | nt | nt
CCOc1ccc(S(=O)(=O)Nc2nc3ccc(OC)cc3s2)cc1 | 5.2 | 12.2* | 0.28 | 2.5 | -40.3 | 2.6
CC#CC[N+](C)(C)CCCCCCCCCCCC | 1.7 | -0.7 | -1.33 | -8.7 | 41.5 | nt
COc1ccc(C(C)(C)C)cc1NC(=O)c1cc(S(=O)(=O)N(C)C)ccc1N1CCCC1 | 6.3 | 4.0 | -0.29 | 2.9 | -21.5 | nt
CC1CC(=O)c2cnc(NCC3CCCO3)nc2C1 (stereo not given) | 2.5 | -0.2 | 0.71 | -12.9 | -22.9 | nt
O=C(Oc1ccc(Br)cc1C(=S)N1CCCC1)c1ccccc1Cl | 9.0 | 7.6 | -1.61 | -7.2 | -10.2 | nt
Cc1cccc(NC(=O)c2oc3ccc(S(=O)(=O)N4CCOCC4)cc3c2C)c1C | 9.4 | 6.5 | -0.44 | -5.8 | -26.1 | nt
OCCC1CN(Cc2ccon2)CCN1Cc1ccccc1 (stereo not given) | nt | -0.4 | nt | nt | nt | nt
O=C(N/N=C\c1ccc(Br)o1)C1COc2ccccc2O1 (stereo not given) | nt | 0.4 | nt | nt | nt | nt
O=[N+]([O-])c1ccc(C2Nc3cccc4cccc(c34)N2)cc1 | 16.8 | 11.8* | 0.25 | 0.2 | -33.2 | 3.1
Nc1nc(N)nc(-c2ccc(Oc3ccccc3)cc2)n1 | 3.6 | 5.7 | -1.24 | -3.8 | -10.2 | nt
CCCN1C(=O)/C(=c2\sc3nc(=O)c(Cc4ccc(C)cc4)nn3c2=O)c2ccccc21 | nt | 12.2* | nt | nt | nt | 4.4
O=S(=O)(c1ccc(Cl)cc1)N1CCC(N2CCOCC2)CC1 | 18.9 | 2.0 | -0.17 | -13.1 | -0.7 | nt

Bioassay records deposited in PubChem BioAssay by several laboratories.
